Reference: ChEMBL document CHEMBL1833887, “Synthesis and evaluation of 7-substituted 4-aminoquinoline analogues for antimalarial activity” (J Med Chem, 2011)
≈ marks a conversion by molar mass, not a printed value.

Experiments:
[1] = Solubility of the compound at pH 7.4 after 18 hrs by UV spectroscopic analysis; format: physicochemical; conditions: buffer
Summary of the method: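 Kinetic solubility. A 10 mM stock is diluted 1:100 into PBS pH 7.4 and incubated 18 h at room temperature, then filtered; the filtrate is mixed 1:1 with 1-propanol. UV spectrum (250–500 nm) compared by AUC with a 1-propanol/PBS reference. Single experiment in triplicate.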

[2] = Permeability of the compound at pH 7.4 after 30 mins by PAMPA; format: ADME; conditions: read-out: permeability
Summary of the method: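 PAMPA at pH 7.4. A 10 mM DMSO stock is diluted into system solution buffer; its UV spectrum serves as reference. Membrane painted with GIT lipid, acceptor chamber holds acceptor solution buffer. Sandwich stirred for 30 min, aqueous boundary layer set to 40. Donor and acceptor UV spectra read at 250–500 nm. Permeability coefficient from the AUCs of reference, donor and acceptor. Single experiment in triplicate.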

[3] = Dissociation constant, pKa of the compound; format: physicochemical
Plasmodium falciparum [4] = assay: Antimalarial activity against chloroquine-sensitive Plasmodium falciparum 3D7 infected in human erythrocytes assessed as reduction in parasitemia after 72 hrs by spectrophotometry; format: functional, organism-based; conditions: 3D7, 72 h
Plasmodium falciparum [5] = assay: Antimalarial activity against chloroquine-resistant Plasmodium falciparum K1 infected in human erythrocytes assessed as reduction in parasitemia after 72 hrs by spectrophotometry; format: functional, organism-based; conditions: K1, 72 h
Plasmodium falciparum [6] = assay: Ratio of EC50 for chloroquine-resistant Plasmodium falciparum K1 infected in human erythrocytes to EC50 for chloroquine-sensitive Plasmodium falciparum 3D7 infected in human erythrocytes; format: functional
HepG2 = assay: Cytotoxicity against human HepG2 cells assessed as intracellular ATP level after 72 hrs by Celltiter-Glo luminescent assay; format: cell-based; conditions: HepG2, 72 h
[7] = Ratio of EC50 for human HepG2 cells to EC50 for Plasmodium falciparum 3D7 infected in human erythrocytes
[8] = Ratio of EC50 for human HepG2 cells to EC50 for Plasmodium falciparum K1 infected in human erythrocytes

SMILES	solubility at 18 h [1] [µM]	Papp at 0.5 h [2] [×10⁻⁶ cm/s]	pKa [3]	EC50 (Plasmodium falciparum [4]) [nM]	EC50 (Plasmodium falciparum [5]) [nM]	Ratio EC50 (Plasmodium falciparum [6])	EC50 (HepG2) [nM]	Ratio EC50 [7]	Ratio EC50 [8]
FC(F)(F)c1cccc(Cc2ccc3c(NCCCNCc4ccc5c(c4)OCO5)ccnc3c2)c1	4.2 (≈ 2.07 µg/mL)	23	9.47	39	1310	33.5	2200	56.1	1.7
c1ccc(Cc2ccc3c(NCCCNCc4ccco4)ccnc3c2)cc1	4.2 (≈ 1.56 µg/mL)	23	9.47	40	3550	89.9	16000	405.1	4.5
COc1ccc(F)cc1CNCCCNc1ccnc2cc(Cc3cccc(C(F)(F)F)c3)ccc12	4.2 (≈ 2.09 µg/mL)	23	9.47	40	323	8.1	440	11	1.3
CCC(CC)c1ccc2c(NCCCNCc3cc(F)ccc3OC)ccnc2c1	4.2 (≈ 1.72 µg/mL)	23	9.47	40	1930	48	7860	194.9	4.1
c1cc(NCCCNCc2ccc3c(c2)OCO3)c2ccc(CC3CCCCC3)cc2n1	4.2 (≈ 1.81 µg/mL)	23	9.47	41	701	17.3	6290	155.2	9
Cc1cc(C)cc(Cc2ccc3c(NCCCNCc4ccc5c(c4)OCO5)ccnc3c2)c1	4.2 (≈ 1.91 µg/mL)	23	9.47	41	1040	25.6	2250	55.5	2.2
c1ccc(CCc2ccc3c(NCCCNCc4ccco4)ccnc3c2)cc1	4.2 (≈ 1.62 µg/mL)	23	9.47	46	2930	63.7	16000	347.8	5.5
COc1cccc(CNCCCNc2ccnc3cc(CC4CCCCC4)ccc23)c1O	4.2 (≈ 1.82 µg/mL)	23	9.47	50	2610	52.7	970	19.6	0.4
c1coc(CNCCCNc2ccnc3cc(CC4CCCCC4)ccc23)c1	4.2 (≈ 1.59 µg/mL)	23	9.47	55	621	11.2	1700	30.7	2.7
FC(F)(F)c1cccc(Cc2ccc3c(NCCCNCc4ccco4)ccnc3c2)c1	4.2 (≈ 1.85 µg/mL)	23	9.47	56	743	13.2	3190	56.7	4.3
Fc1ccc(Cc2ccc3c(NCCCNCc4ccco4)ccnc3c2)cc1	4.2 (≈ 1.64 µg/mL)	23	9.47	57	1660	28.9	5600	97.5	3.4
CC(C)Cc1ccc2c(NCCCNCc3ccc4c(c3)OCO4)ccnc2c1	4.2 (≈ 1.64 µg/mL)	23	9.47	66	1810	27.7	2380	36.3	1.3
COc1ccc(F)cc1CNCCCNc1ccnc2cc(Cc3ccc(F)cc3)ccc12	4.2 (≈ 1.88 µg/mL)	23	9.47	75	580	7.8	3530	47.1	6.1
CCC(CC)c1ccc2c(NCCCNCc3ccco3)ccnc2c1	4.2 (≈ 1.48 µg/mL)	23	9.47	86	4300	50.1	6760	78.7	1.6
COc1ccc(F)cc1CNCCCNc1ccnc2cc(CC(C)C)ccc12	4.2 (≈ 1.66 µg/mL)	23	9.47	89	2120	23.9	2900	32.7	1.4
COc1ccc(F)cc1CNCCCNc1ccnc2cc(C3CCCCC3)ccc12	4.2 (≈ 1.77 µg/mL)	23	9.47	90	1600	17.7	2290	25.4	1.4
COc1ccc(F)cc1CNCCCNc1ccnc2cc(CCC(C)C)ccc12	4.2 (≈ 1.72 µg/mL)	23	9.47	116	360	3.1	890	7.7	2.5
c1coc(CNCCCNc2ccnc3cc(C4CCCCC4)ccc23)c1	4.2 (≈ 1.53 µg/mL)	23	9.47	118	3900	33.1	4760	40.4	1.2
Fc1ccc(Cc2ccc3c(NCCCNCc4ccc5c(c4)OCO5)ccnc3c2)cc1	4.2 (≈ 1.86 µg/mL)	23	9.47	127	256	2	5550	43.7	21.7
c1cc(NCCCNCc2ccc3c(c2)OCO3)c2ccc(C3CCCCC3)cc2n1	4.2 (≈ 1.75 µg/mL)	23	9.47	128	4710	36.7	3020	23.6	0.6
COc1ccc(F)cc1CNCCCNc1ccnc2cc(CCc3ccccc3)ccc12	4.2 (≈ 1.86 µg/mL)	23	9.47	132	2140	16.2	4240	32.1	2
COc1ccc(F)cc1CNCCCNc1ccnc2cc(CC3CCCCC3)ccc12	4.2 (≈ 1.83 µg/mL)	23	9.47	138	687	5	1830	13.3	2.7
CC(C)CCc1ccc2c(NCCCNCc3ccco3)ccnc2c1	4.2 (≈ 1.48 µg/mL)	23	9.47	176	4600	26.1	11200	63.7	2.4
